{"source": "ChEMBL document CHEMBL4138271", "about": "“Crystal Structures and Human Leukemia Cell Apoptosis Inducible Activities of Parthenolide Analogues Isolated from Piptocoma rufescens” (J Nat Prod, 2018)", "key": {"EOL1 [1]": {"tested_on": "EOL1", "test": "Induction of apoptosis in human EOL-1 cells assessed as necrotic cells at 0.26 uM after 24 hrs by Annexin-V FITC/7-AAD staining based flow cytometric method (reference value: 0.032%)", "format": "functional"}, "MOLM-13 [2]": {"tested_on": "MOLM-13", "test": "Induction of apoptosis in human MOLM13 cells assessed as live cells at 1.8 uM after 24 hrs by Annexin-V FITC/7-AAD staining based flow cytometric method (reference value: 86.8%)", "format": "functional"}, "MOLM-13 [3]": {"tested_on": "MOLM-13", "test": "Induction of apoptosis in human MOLM13 cells assessed as late apoptotic cells at 0.26 uM after 24 hrs by Annexin-V FITC/7-AAD staining based flow cytometric method (reference value: 1.43%)", "format": "functional"}, "MOLM-13 [4]": {"tested_on": "MOLM-13", "test": "Induction of apoptosis in human MOLM13 cells assessed as caspase-3 activation at 10 uM after 72 hrs by immunoblotting analysis", "format": "functional, cell-based", "in_short": "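MOLM-13 cells treated 72 h with test compounds at 10 μM or PKC412 at 10 nM. Cells washed in ice-cold PBS, lysed at 10^8 cells/mL in NP-40 hypertonic buffer (pH 7.5) with protease/phosphatase inhibitors, then run on SDS-PAGE and PVDF. Blots probed 12 h with rabbit monoclonal cleaved caspase-3 (Asp175), β-actin as loading control. Representative of three independent experiments.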"}, "[5]": {"molecular_target": "Transcription factor p65 (Homo sapiens) (UniProt Q04206)", "sequence (Q04206 whole entry)": "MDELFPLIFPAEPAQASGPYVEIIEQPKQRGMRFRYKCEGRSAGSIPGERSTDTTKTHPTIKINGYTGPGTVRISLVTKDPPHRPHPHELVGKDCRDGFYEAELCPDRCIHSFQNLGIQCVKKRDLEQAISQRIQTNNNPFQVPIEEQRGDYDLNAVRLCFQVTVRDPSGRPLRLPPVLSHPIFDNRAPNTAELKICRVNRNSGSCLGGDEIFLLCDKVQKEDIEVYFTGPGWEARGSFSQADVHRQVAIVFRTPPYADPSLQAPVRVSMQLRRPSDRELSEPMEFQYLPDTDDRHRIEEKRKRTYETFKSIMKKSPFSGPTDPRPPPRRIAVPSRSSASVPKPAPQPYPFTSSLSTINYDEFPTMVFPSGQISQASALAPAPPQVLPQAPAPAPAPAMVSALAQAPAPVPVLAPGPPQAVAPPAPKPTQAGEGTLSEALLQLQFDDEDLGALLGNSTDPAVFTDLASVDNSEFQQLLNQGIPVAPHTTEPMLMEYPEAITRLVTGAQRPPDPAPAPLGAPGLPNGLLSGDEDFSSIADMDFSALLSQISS", "test": "Inhibition of NFkappaB p65 in human EOL-1 cells at 10 uM after 72 hrs by immunoblotting method", "format": "cell-based", "in_short": "(§1)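 MOLM-13 or EOL-1 cells treated 72 h at 10 μM. Cells washed in ice-cold PBS and lysed in hypertonic NP-40 buffer (10 mM HEPES pH 7.5, 0.5 M NaCl) with protease/phosphatase inhibitors. Protein measured by BCA; SDS-PAGE onto PVDF. Probed 12 h with rabbit monoclonal NF-κB-p65 antibody, goat β-actin as loading control, then chemiluminescence. Blots representative of three independent experiments.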"}, "[6]": {"molecular_target": "Transcription factor p65 (Homo sapiens) (UniProt Q04206)", "test": "Inhibition of NFkappaB p65 in human MOLM13 cells at 10 uM after 72 hrs by immunoblotting method", "format": "cell-based", "in_short": "as §1"}, "MOLM-13 [7]": {"tested_on": "MOLM-13", "test": "Induction of apoptosis in human MOLM13 cells assessed as necrotic cells at 1.8 uM after 24 hrs by Annexin-V FITC/7-AAD staining based flow cytometric method (reference value: 0%)", "format": "functional"}, "MOLM-13 [8]": {"tested_on": "MOLM-13", "test": "Cytotoxicity against human MOLM13 cells after 72 hrs by MTS assay", "format": "functional, cell-based", "conditions": "MOLM-13, 72 h"}, "EOL1 [9]": {"tested_on": "EOL1", "test": "Induction of apoptosis in human EOL-1 cells assessed as late apoptotic cells at 1.8 uM after 24 hrs by Annexin-V FITC/7-AAD staining based flow cytometric method (reference value: 0.535%)", "format": "functional"}, "MOLM-13 [10]": {"tested_on": "MOLM-13", "test": "Induction of apoptosis in human MOLM13 cells assessed as necrotic cells at 0.26 uM after 24 hrs by Annexin-V FITC/7-AAD staining based flow cytometric method (reference value: 0%)", "format": "functional"}, "EOL1 [11]": {"tested_on": "EOL1", "test": "Induction of apoptosis in human EOL-1 cells assessed as live cells at 0.59 uM after 24 hrs by Annexin-V FITC/7-AAD staining based flow cytometric method (reference value: 97.5%)", "format": "functional"}, "EOL1 [12]": {"tested_on": "EOL1", "test": "Induction of apoptosis in human EOL-1 cells assessed as necrotic cells at 0.59 uM after 24 hrs by Annexin-V FITC/7-AAD staining based flow cytometric method (reference value: 0.032%)", "format": "functional"}, "HT-29": {"tested_on": "HT-29", "test": "Cytotoxicity against human HT-29 cells after 72 hrs by MTS assay", "format": "functional, cell-based", "conditions": "HT-29, 72 h"}, "EOL1 [13]": {"tested_on": "EOL1", "test": "Cytotoxicity against human EOL-1 cells after 72 hrs by MTS assay", "format": "functional, cell-based", "conditions": "EOL1, 72 h"}, "MOLM-13 [14]": {"tested_on": "MOLM-13", "test": "Induction of apoptosis in human MOLM13 cells assessed as live cells at 0.59 uM after 24 hrs by Annexin-V FITC/7-AAD staining based flow cytometric method (reference value: 86.8%)", "format": "functional"}, "EOL1 [15]": {"tested_on": "EOL1", "test": "Induction of apoptosis in human EOL-1 cells assessed as live cells at 1.8 uM after 24 hrs by Annexin-V FITC/7-AAD staining based flow cytometric method (reference value: 97.5%)", "format": "functional"}, "MOLM-13 [16]": {"tested_on": "MOLM-13", "test": "Induction of apoptosis in human MOLM13 cells assessed as early apoptotic cells at 1.8 uM after 24 hrs by Annexin-V FITC/7-AAD staining based flow cytometric method (reference value: 11.8%)", "format": "functional"}, "EOL1 [17]": {"tested_on": "EOL1", "test": "Induction of apoptosis in human EOL-1 cells assessed as early apoptotic cells at 0.59 uM after 24 hrs by Annexin-V FITC/7-AAD staining based flow cytometric method (reference value: 1.94%)", "format": "functional"}, "EOL1 [18]": {"tested_on": "EOL1", "test": "Induction of apoptosis in human EOL-1 cells assessed as live cells at 0.26 uM after 24 hrs by Annexin-V FITC/7-AAD staining based flow cytometric method (reference value: 97.5%)", "format": "functional"}, "EOL1 [19]": {"tested_on": "EOL1", "test": "Induction of apoptosis in human EOL-1 cells assessed as early apoptotic cells at 1.8 uM after 24 hrs by Annexin-V FITC/7-AAD staining based flow cytometric method (reference value: 1.94%)", "format": "functional"}, "MOLM-13 [20]": {"tested_on": "MOLM-13", "test": "Induction of apoptosis in human MOLM13 cells assessed as late apoptotic cells at 0.59 uM after 24 hrs by Annexin-V FITC/7-AAD staining based flow cytometric method (reference value: 1.43%)", "format": "functional"}, "MOLM-13 [21]": {"tested_on": "MOLM-13", "test": "Induction of apoptosis in human MOLM13 cells assessed as necrotic cells at 0.59 uM after 24 hrs by Annexin-V FITC/7-AAD staining based flow cytometric method (reference value: 0%)", "format": "functional"}, "MOLM-13 [22]": {"tested_on": "MOLM-13", "test": "Induction of apoptosis in human MOLM13 cells assessed as early apoptotic cells at 0.26 uM after 24 hrs by Annexin-V FITC/7-AAD staining based flow cytometric method (reference value: 11.8%)", "format": "functional"}, "EOL1 [23]": {"tested_on": "EOL1", "test": "Induction of apoptosis in human EOL-1 cells assessed as late apoptotic cells at 0.59 uM after 24 hrs by Annexin-V FITC/7-AAD staining based flow cytometric method (reference value: 0.535%)", "format": "functional"}, "EOL1 [24]": {"tested_on": "EOL1", "test": "Induction of apoptosis in human EOL-1 cells assessed as early apoptotic cells at 0.26 uM after 24 hrs by Annexin-V FITC/7-AAD staining based flow cytometric method (reference value: 1.94%)", "format": "functional"}, "MOLM-13 [25]": {"tested_on": "MOLM-13", "test": "Induction of apoptosis in human MOLM13 cells assessed as late apoptotic cells at 1.8 uM after 24 hrs by Annexin-V FITC/7-AAD staining based flow cytometric method (reference value: 1.43%)", "format": "functional"}, "MOLM-13 [26]": {"tested_on": "MOLM-13", "test": "Synergistic antileukemic activity against human MOLM13 cells assessed as concentration required for <= 75% cell survival after 72 hrs in presence of midostaurin by CellTiter 96 AQueous One solution cell proliferation assay", "format": "functional"}, "EOL1 [27]": {"tested_on": "EOL1", "test": "Induction of apoptosis in human EOL-1 cells assessed as late apoptotic cells at 0.26 uM after 24 hrs by Annexin-V FITC/7-AAD staining based flow cytometric method (reference value: 0.535%)", "format": "functional"}, "EOL1 [28]": {"tested_on": "EOL1", "test": "Induction of apoptosis in human EOL-1 cells assessed as necrotic cells at 1.8 uM after 24 hrs by Annexin-V FITC/7-AAD staining based flow cytometric method (reference value: 0.032%)", "format": "functional"}, "MOLM-13 [29]": {"tested_on": "MOLM-13", "test": "Induction of apoptosis in human MOLM13 cells assessed as live cells at 0.26 uM after 24 hrs by Annexin-V FITC/7-AAD staining based flow cytometric method (reference value: 86.8%)", "format": "functional"}, "EOL1 [30]": {"tested_on": "EOL1", "test": "Synergistic antileukemic activity against human EOL-1 cells assessed as concentration required for <= 75% cell survival after 72 hrs in presence of midostaurin by CellTiter 96 AQueous One solution cell proliferation assay", "format": "functional"}, "EOL1 [31]": {"tested_on": "EOL1", "test": "Induction of apoptosis in human EOL-1 cells assessed as caspase-3 activation at 10 uM after 72 hrs by immunoblotting analysis", "format": "functional, cell-based", "in_short": "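EOL-1 cells (RPMI 1640, 10% FBS, 37 °C, 5% CO2) exposed 72 h; compounds at 10 μM, PKC412 at 10 nM. Harvested, PBS-washed, lysed in hypertonic NP-40 buffer with protease/phosphatase inhibitors; SDS-PAGE, PVDF transfer, rabbit monoclonal cleaved caspase-3 (Asp175) antibody 12 h, secondary 1 h, chemiluminescent detection; β-actin loading control. Representative blots of three independent experiments.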"}, "MOLM-13 [32]": {"tested_on": "MOLM-13", "test": "Induction of apoptosis in human MOLM13 cells assessed as early apoptotic cells at 0.59 uM after 24 hrs by Annexin-V FITC/7-AAD staining based flow cytometric method (reference value: 11.8%)", "format": "functional"}}, "note": "Activity calls are given as the source filed them. The calls are words filed in the database; no cut-off is given here."}
{"smiles": "C=C(C)C(=O)O[C@H]1C[C@@]2(C)OC(=CC2=O)/C(C)=C\\[C@H]2OC(=O)C(=C)[C@H]12", "values": [{"measurement": "Activity", "setting": "EOL1 [1]", "result": 0.032, "unit": "%"}, {"measurement": "Activity", "setting": "MOLM-13 [2]", "result": 1.66, "unit": "%"}, {"measurement": "Activity", "setting": "MOLM-13 [3]", "result": 0.097, "unit": "%"}, {"measurement": "Activity", "setting": "MOLM-13 [4]", "result": "Active"}, {"measurement": "inhibition", "setting": "[5]", "result": "Active"}, {"measurement": "inhibition", "setting": "[6]", "result": "Active"}, {"measurement": "Activity", "setting": "MOLM-13 [7]", "result": 9.96, "unit": "%"}, {"measurement": "IC50", "setting": "MOLM-13 [8]", "result": 1100, "unit": "nM"}, {"measurement": "Activity", "setting": "EOL1 [9]", "result": 69.1, "unit": "%"}, {"measurement": "Activity", "setting": "MOLM-13 [10]", "result": 0.08, "unit": "%"}, {"measurement": "Activity", "setting": "EOL1 [11]", "result": 92.6, "unit": "%"}, {"measurement": "Activity", "setting": "EOL1 [12]", "result": 0.301, "unit": "%"}, {"measurement": "IC50", "setting": "HT-29", "result": 260, "unit": "nM"}, {"measurement": "IC50", "setting": "EOL1 [13]", "result": 1000, "unit": "nM"}, {"measurement": "Activity", "setting": "MOLM-13 [14]", "result": 86.5, "unit": "%"}, {"measurement": "Activity", "setting": "EOL1 [15]", "result": 25.9, "unit": "%"}, {"measurement": "Activity", "setting": "MOLM-13 [16]", "result": 1.25, "unit": "%"}, {"measurement": "Activity", "setting": "EOL1 [17]", "result": 2.66, "unit": "%"}, {"measurement": "Activity", "setting": "EOL1 [18]", "result": 97.5, "unit": "%"}, {"measurement": "Activity", "setting": "EOL1 [19]", "result": 0.24, "unit": "%"}, {"measurement": "Activity", "setting": "MOLM-13 [20]", "result": 2.42, "unit": "%"}, {"measurement": "Activity", "setting": "MOLM-13 [21]", "result": 0.214, "unit": "%"}, {"measurement": "Activity", "setting": "MOLM-13 [22]", "result": 6.62, "unit": "%"}, {"measurement": "Activity", "setting": "EOL1 [23]", "result": 4.42, "unit": "%"}, {"measurement": "Activity", "setting": "EOL1 [24]", "result": 1.9, "unit": "%"}, {"measurement": "Activity", "setting": "MOLM-13 [25]", "result": 87.1, "unit": "%"}, {"measurement": "Activity", "setting": "MOLM-13 [26]", "result": 0.44, "unit": "µM"}, {"measurement": "Activity", "setting": "EOL1 [27]", "result": 0.568, "unit": "%"}, {"measurement": "Activity", "setting": "EOL1 [28]", "result": 4.7, "unit": "%"}, {"measurement": "Activity", "setting": "MOLM-13 [29]", "result": 92.3, "unit": "%"}, {"measurement": "Activity", "setting": "EOL1 [30]", "result": 0.59, "unit": "µM"}, {"measurement": "Activity", "setting": "EOL1 [31]", "result": "Active"}, {"measurement": "Activity", "setting": "MOLM-13 [32]", "result": 10.9, "unit": "%"}]}
